Laboratory results: ChEMBL document CHEMBL1134765, “Synthesis of 4-alkoxy-2-phenylquinoline derivatives as potent antiplatelet agents” (Bioorg Med Chem Lett, 2001)
pIC50: −log10 of the molar value. One block for each molecule: values may come before it.

What was measured:
Format in all cases: functional
[1] = species: Homo sapiens; assay: In vitro inhibitory activity of control on platelet aggregation induced by collagen
In short: (§1)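 Platelets were preincubated with test sample or 0.5% DMSO vehicle at 37 °C for 1 min. Aggregation was then triggered by one inducer: thrombin 0.1 U/mL, arachidonic acid 100, collagen 10, or PAF 2 ng/mL. Read-out was percent aggregation, reported as mean±SE with n=3–6.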

[2] = species: Homo sapiens; assay: In vitro inhibitory activity of compound 0.5 (ug/ml) on platelet aggregation induced by collagen; in short: as §1
[3] = species: Homo sapiens; assay: In vitro inhibitory activity of control on platelet aggregation induced by thrombin; in short: as §1
[4] = species: Homo sapiens; assay: In vitro inhibitory activity of compound 10 (ug/ml) on platelet aggregation induced by collagen; in short: as §1
[5] = species: Homo sapiens; assay: In vitro inhibitory activity of compound 5 (ug/ml) on platelet aggregation induced by AA; in short: as §1
[6] = species: Homo sapiens; assay: In vitro inhibitory activity of compound 2 (ug/ml) on platelet aggregation induced by AA; in short: as §1
[7] = species: Homo sapiens; assay: In vitro inhibitory activity of compound 1 (ug/ml) on platelet aggregation induced by AA; in short: as §1
[8] = species: Homo sapiens; assay: In vitro inhibitory activity of compound 0.2 (ug/ml) on platelet aggregation induced by AA; in short: as §1
[9] = species: Homo sapiens; assay: In vitro inhibitory activity of compound 0.5 (ug/ml) on platelet aggregation induced by AA; in short: as §1
[10] = species: Homo sapiens; assay: In vitro inhibitory activity of compound 100 (ug/ml) on platelet aggregation induced by thrombin; in short: as §1
[11] = species: Homo sapiens; assay: In vitro inhibitory activity on platelet aggregation induced by arachidonic acid (AA)
In short: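 Platelets were preincubated 1 min at 37 °C with test sample or 0.5% DMSO. Aggregation was then triggered with arachidonic acid 100. Aspirin and indomethacin served as positive controls.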

[12] = species: Homo sapiens; assay: In vitro inhibitory activity of compound 100 (ug/ml) on platelet aggregation induced by AA; in short: as §1
[13] = species: Homo sapiens; assay: In vitro inhibitory activity of compound 0.2 (ug/ml) on platelet aggregation induced by collagen; in short: as §1
[14] = species: Homo sapiens; assay: In vitro inhibitory activity of control on platelet aggregation induced by AA; in short: as §1
[15] = species: Homo sapiens; assay: In vitro inhibitory activity of compound on platelet aggregation induced by collagen; in short: as §1
[16] = species: Homo sapiens; assay: In vitro inhibitory activity of compound 5 (ug/ml) on platelet aggregation induced by collagen; in short: as §1
[17] = species: Homo sapiens; assay: In vitro inhibitory activity of control on platelet aggregation induced by PAF; in short: as §1
[18] = species: Homo sapiens; assay: In vitro inhibitory activity of compound 2 (ug/ml) on platelet aggregation induced by collagen; in short: as §1
[19] = species: Homo sapiens; assay: In vitro inhibitory activity of compound 100 (ug/ml) on platelet aggregation induced by collagen; in short: as §1
[20] = species: Homo sapiens; assay: In vitro inhibitory activity of compound 100 (ug/ml) on platelet aggregation induced by PAF; in short: as §1
[21] = species: Homo sapiens; assay: In vitro inhibitory activity of compound 1 (ug/ml) on platelet aggregation induced by collagen; in short: as §1
[22] = species: Homo sapiens; assay: In vitro inhibitory activity of compound 0.1 (ug/ml) on platelet aggregation induced by collagen; in short: as §1
[23] = species: Homo sapiens; assay: In vitro inhibitory activity of compound 0.1 (ug/ml) on platelet aggregation induced by AA; in short: as §1
[24] = species: Homo sapiens; assay: In vitro inhibitory activity of compound 20 (ug/ml) on platelet aggregation induced by PAF; in short: as §1
[25] = species: Homo sapiens; assay: In vitro inhibitory activity of compound 50 (ug/ml) on platelet aggregation induced by PAF; in short: as §1
[26] = species: Homo sapiens; assay: Potent antiplatelet activity was evaluated

pIC50 [11]: 5.70 | pIC50 [15]: 5.44
Structure (SMILES): CCOc1cc(-c2ccccc2)nc2ccccc12
Aggregation [1]: 89.2% | Aggregation [2]: 43.5% | Aggregation [3]: 92.5% | Aggregation [4]: 5.9% | Aggregation [5]: 0% | Aggregation [6]: 1.7% | Aggregation [7]: 4.3% | Aggregation [8]: 86.4% | Aggregation [9]: 23.1% | Aggregation [10]: 80% | Aggregation [12]: 0% | Aggregation [13]: 78.5% | Aggregation [14]: 90.9% | Aggregation [16]: 15.9% | Aggregation [17]: 92% | Aggregation [18]: 28.4% | Aggregation [19]: 0% | Aggregation [20]: 63.8% | Aggregation [21]: 36.3% | Aggregation [22]: 85.9%

pIC50 [11]: 5.67 | pIC50 [15]: 5.77
Structure (SMILES): COc1cc(-c2ccccc2)nc2ccccc12
Aggregation [1]: 89.2% | Aggregation [3]: 92.5% | Aggregation [6]: 0% | Aggregation [7]: 9.3% | Aggregation [23]: 90.8% | Aggregation [8]: 86% | Aggregation [9]: 53.4% | Aggregation [10]: 56.8% | Aggregation [12]: 0% | Aggregation [14]: 90.9% | Aggregation [16]: 0% | Aggregation [17]: 92% | Aggregation [24]: 87.2% | Aggregation [18]: 9.4% | Aggregation [19]: 0% | Aggregation [20]: 0% | Aggregation [25]: 65.8% | Aggregation [21]: 18.5%

pIC50 [11]: 5.81
Structure (SMILES): CCOC(=O)CCCOc1cc(-c2ccccc2)nc2cccc(CC)c12

pIC50 [11]: 6.28
Structure (SMILES): CCOC(=O)CCCCOc1cc(-c2ccccc2)nc2cccc(CC)c12

pIC50 [26]: 6.82
Structure (SMILES): CCc1cccc2nc(-c3ccccc3)cc(O)c12

pIC50 [11]: 7.10
Structure (SMILES): CCc1cccc2nc(-c3ccccc3)cc(OC)c12

pIC50 [11]: 4.45
Structure (SMILES): O=C(O)COc1cc(-c2ccccc2)nc2ccccc12

pIC50 [11]: 5.40
Structure (SMILES): CCOc1cc(-c2ccccc2)nc2cc(CC)ccc12

pIC50 [11]: 6.22
Structure (SMILES): CCNC(=O)COc1cc(-c2ccccc2)nc2cccc(CC)c12

pIC50 [11]: 4.52
Structure (SMILES): CCc1cccc2c1c(=O)cc(-c1ccccc1)n2C

pIC50 [11]: 4.86
Structure (SMILES): CCOC(=O)COc1cc(-c2ccccc2)nc2ccccc12

pIC50 [11]: 6.11
Structure (SMILES): CCOC(=O)COc1cc(-c2ccccc2)nc2cccc(CC)c12

pIC50 [11]: 6.85
Structure (SMILES): CCOc1cc(-c2ccccc2)nc2cccc(CC)c12

pIC50 [11]: 5.73
Structure (SMILES): CCc1cccc2nc(-c3ccccc3)cc(OCC(=O)NC)c12

pIC50 [11]: 4.70
Structure (SMILES): CC(=O)Oc1ccccc1C(=O)O [ASPIRIN]

pIC50 [11]: 6.60
Structure (SMILES): COc1ccc2c(c1)c(CC(=O)O)c(C)n2C(=O)c1ccc(Cl)cc1 [INDOMETHACIN]
